In ChEMBL document CHEMBL1124828, “Synthesis and antiviral and cytotoxic activity of iodohydrin and iodomethoxy derivatives of 5-vinyl-2'-deoxyuridines, 2'-fluoro-2'-deoxyuridine, and uridine” (J Med Chem, 1990):
Values after ≈ are worked out from the molar mass of the structure shown. Active and inactive are the calls of the source. No cut-off for these calls is given here.

What was measured:
[1] = Inhibition constant was determined for the facilitated transport of [[…]]-thymidine by murine erythrocyte NBMPR-sensitive nucleoside transporter.; type: functional, Mus musculus
Summary of the method: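 Murine erythrocytes; facilitated uptake of [3H]thymidine through the NBMPR-sensitive nucleoside transporter. Extracellular [3H]thymidine sampled at various times after exposure and counted by liquid scintillation. Ki taken as the inhibition constant for this transport. Values are generally the mean of two determinations (range), with some n = 1 and the 2'-deoxyuridine reference n = 3.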

L1210 [2] = test: Tested for cytotoxicity against murine L1210 cells in vitro; weak cytotoxicity; type: functional, cell-based; conditions: Mus musculus
Vero [3] = test: Dose to inhibit plaque formation in vero cells infected with herpes simplex virus type-1 (HSV-1,strainJLJ) was determined relative to acyclovir; value ranges from 0.1-1.0 ug/mL; type: functional; conditions: Chlorocebus sabaeus, read-out: ID50 (the source's name)
Mus musculus = species on record: Mus musculus; test: Percent survival of L1210 cells in suspension was determined after a dose of 10 ug/mL in mouse; type: functional
Summary of the method: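 L1210 suspension cultures in Fischer's medium with 10% heat-inactivated horse serum, 37 °C, 5% CO2. Compound was added from ethanol, water or ethanol/water at final 50, 10 or 1 μg/mL. Cells were counted by Coulter counter after 48 h. % survival = (T48−T0)/(C48−C0)×100 versus untreated controls, given as mean ± SD (n = 3).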

Vero [4] = test: Dose to inhibit plaque formation in vero cells infected with herpes simplex virus type-1 (HSV-1,strainJLJ) was determined; type: functional; conditions: Chlorocebus sabaeus, read-out: ID50 (the source's name)
Summary of the method: (§1)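 HSV-1 plaque-reduction assay in Vero cell monolayers. After 1-h virus adsorption at 37 °C, cells were overlaid with 1% agarose in E-MEM with 2% FBS containing the compound at 0.1, 1.0 and 10 μg/mL. Neutral red staining followed 4 days at 37 °C in 5% CO2, then plaques were counted. ID50 is the concentration cutting plaque number by 50%. The experiment was run once.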

P388 [5] = test: In vivo cytotoxicity was determined against P388 mouse leukemia cells expressed as % treated/control; type: functional
Summary of the method: (§2)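 B6D2F1 mice, six per group, were implanted ip with 10⁶ P388 leukemia cells in 0.2 mL saline on day 0. Compound in saline/ethanol (6:1) was given ip at 20 mg/kg on days 1–5. Mice were followed until death. Mean survival time was compared with saline-treated controls and expressed as % T/C.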

L1210 [6] = test: In vitro cytotoxicity was determined against L1210 leukemia cell from mouse.; type: functional; conditions: read-out: ED50 (the source's name)
Summary of the method: (§3)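 Mouse L1210 cells were grown in suspension in Fischer's medium with 10% heat-inactivated horse serum at 37 °C, 5% CO2, seeded at 10⁵ cells/mL. Compound was added from ethanol, water or ethanol/water at final 50, 25, 10, 5.0, 2.5 and 1 μg/mL. Cells were counted by Coulter counter at 48 h, in triplicate. % survival = (T48−T0)/(C48−C0)×100; ED50 is the 50% survival reduction.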

P388 [7] = test: In vivo cytotoxicity was determined against P388 mouse leukemia cells, (% treated / control) at 20 mg/kg (ip) administration; type: functional; summary of the method: as §2
L1210 [8] = test: In vitro cytotoxicity was determined against L1210 leukemia cells from mouse; type: functional; conditions: read-out: ED50 (the source's name); summary of the method: as §3
Human alphaherpesvirus 1 = test: Tested for in vitro anti-HSV-1 activity; active; type: functional, organism-based
Vero [9] = test: Dose to inhibit plaque formation in vero cells infected with herpes simplex virus type 1 (HSV-1,strainJLJ) was determined; type: functional; conditions: Chlorocebus sabaeus, read-out: ID50 (the source's name); summary of the method: as §1

| Compound | Ki [1] [µM] | Survival (Mus musculus) [%] | IC50 (Vero [4]) [µg/mL] | other results |
| --- | --- | --- | --- | --- |
| O=c1ccn([C@H]2C[C@H](O)[C@@H](CO)O2)c(=O)[nH]1 [DEOXYURIDINE] | 125 | – | – | – |
| O=c1[nH]c(=O)n([C@H]2C[C@H](O)[C@@H](CO)O2)cc1C(O)CBr (some centres not stated) | – | – | – | Cyotoxicity (L1210 [2]): weak cytotoxicity; IC50 (Vero [3]): 1 µg/mL (≈ 2.85 µM) |
| O=c1nc2c(cn1[C@H]1C[C@H](O)[C@@H](CO)O1)C(O)CO2 (some centres not stated) | 8000 | 103 | > 100 | – |
| COC(CI)c1cn([C@@H]2O[C@H](CO)[C@@H](O)[C@H]2F)c(=O)[nH]c1=O (some centres not stated) | – | 97 | > 100 | – |
| O=c1[nH]c(=O)n(C2CC(O)C(CO)O2)cc1C(O)C(I)I (configuration not stated) | 220 | 2 | > 10 | T/C (P388 [5]): 112%; EC50 (L1210 [6]): 0.77 µg/mL (≈ 1.47 µM) |
| O=c1[nH]cc(F)c(=O)[nH]1 [FLUOROURACIL] | – | – | – | T/C (P388 [7]): >135% |
| O=c1[nH]c(=O)n([C@H]2C[C@H](O)[C@@H](CO)O2)cc1C(O)CI (some centres not stated) | 155 | 52 | > 10 | T/C (P388 [5]): 98%; EC50 (L1210 [6]): 10.5 µg/mL (≈ 26.4 µM) |
| C=Cc1cn([C@@H]2O[C@H](CO)[C@@H](O)[C@H]2F)c(=O)[nH]c1=O | – | 87 | 0.1 (≈ 0.367 µM) | – |
| N[C@@H](Cc1ccc(N(CCCl)CCCl)cc1)C(=O)O [MELPHALAN] | – | – | – | EC50 (L1210 [8]): 0.15 µg/mL (≈ 0.491 µM) |
| COC(CI)c1cn(C2O[C@H](CO)[C@@H](O)[C@H]2O)c(=O)[nH]c1=O (some centres not stated) | – | 108 | > 100 | – |
| COCC(O)c1cn([C@H]2C[C@H](O)[C@@H](CO)O2)c(=O)[nH]c1=O (some centres not stated) | 610 | 37 | > 10 | T/C (P388 [5]): 103%; EC50 (L1210 [6]): 12 µg/mL (≈ 39.7 µM) |
| O=c1[nH]c(=O)n([C@H]2C[C@H](O)[C@@H](CO)O2)cc1/C=C/I | 25 | – | < 0.1 | – |
| O=c1[nH]c(=O)n([C@H]2C[C@H](O)[C@@H](CO)O2)cc1/C=C/Br | – | – | – | Activity (Human alphaherpesvirus 1): Active |
| O=c1[nH]c(=O)n([C@H]2C[C@H](O)[C@@H](CO)O2)cc1C(O)CCl (some centres not stated) | – | – | – | Cyotoxicity (L1210 [2]): weak cytotoxicity; IC50 (Vero [3]): 1 µg/mL (≈ 3.26 µM) |
| COC(CBr)c1cn([C@H]2C[C@H](O)[C@@H](CO)O2)c(=O)[nH]c1=O (some centres not stated) | – | – | – | Cyotoxicity (L1210 [2]): weak cytotoxicity; IC50 (Vero [3]): 1 µg/mL (≈ 2.74 µM) |
| Nc1nc2c(ncn2COCCO)c(=O)[nH]1 [ACYCLOVIR] | – | – | – | IC50 (Vero [9]): 0.01 µg/mL (≈ 0.0444 µM) |
| O=c1[nH]c(=O)n(C2O[C@H](CO)[C@@H](O)[C@H]2O)cc1C(O)CI (some centres not stated) | – | 87 | > 100 | – |
| O=c1[nH]c(=O)n([C@@H]2O[C@H](CO)[C@@H](O)[C@H]2F)cc1C(O)CI (some centres not stated) | – | 93 | > 100 | – |
| O=c1[nH]c(=O)n([C@H]2C[C@H](O)[C@@H](CO)O2)cc1CCCl | – | – | – | Activity (Human alphaherpesvirus 1): Active |
| COC(CI)c1cn([C@H]2C[C@H](O)[C@@H](CO)O2)c(=O)[nH]c1=O (some centres not stated) | 35 | 42 | 0.1 (≈ 0.243 µM) | T/C (P388 [5]): 114%; EC50 (L1210 [6]): 6 µg/mL (≈ 14.6 µM) |
